In PubChem BioAssay AID488937 (Broad Institute, 2010):
Records with an inconclusive call do not appear. Activity calls are given as the source filed them.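 How the source made its calls: active means compounds whose fitted half-maximal growth inhibition dose is no more than ten times the top tested dose; inconclusive means flat curve inhibiting 30 to 70%, or poor curve fit; inactive means flat within 30%, weaker potency, or rising signal.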

Assay: single-agent toxicity toward C. albicans – CaCi-2 strain, dry powder, set 3, counter-screen for reversing antifungal drug resistance, dose response (AID 488937)
Conditions: C. albicans CaCi-2 growth, Alamar Blue fluorescence, 48 h; series mostly up to 26 µM
In short: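 Material: Candida albicans strain CaCi-2 yeast, fluconazole absent. Amount: inoculum A600 0.00015. Buffer or medium: RPMI medium without fluconazole. Times: 48 h growth at 37 °C, dye 2 h. Technique: Alamar Blue fluorescence in RFU[…]. Read-out basis: relative yeast growth by fluorescence. Controls: geldanamycin positive control.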
For `O=C(c1ccc(F)cc1)N1CCN(c2ccccn2)CC1`, the outcome was “inactive”. For `Cn1ccnc1N1CCN(C(=O)c2ccc(Cl)cc2)CC1`, the outcome was “inactive”. In the case of `N#Cc1ccc(C(=O)N2CCN(c3ccccn3)CC2)cc1`, the outcome is reported as “inactive”. For `O=C(c1ccc(Cl)cc1)N1CCN(c2cnccn2)CC1`, the outcome was “inactive”. In the case of `CC(C)C(=O)N1CCN(c2ccccn2)CC1`, the outcome is reported as “inactive”. For `COc1ccc(C(=O)N2CCN(c3ccccn3)CC2)cc1`, the outcome was “inactive”. In the case of `Cc1ccc(C(=O)N2CCN(c3ccccn3)CC2)cc1`, the outcome is reported as “inactive”. In the case of `Cc1ccnc(N2CCN(C(=O)c3ccc(Cl)cc3)CC2)c1`, the outcome is reported as “inactive”. In the case of `O=C(c1ccc(Cl)cc1)N1CCN(c2nc3ccccc3o2)CC1`, the outcome is reported as “inactive”. With `O=C(c1ccc(Cl)cc1)N1CCN(c2nc3ccccc3s2)CC1` the outcome was “inactive”. With `CCCCC(=O)N1CCN(c2ccccn2)CC1` the outcome was “inactive”. For `O=C(c1ccccc1)N1CCN(c2ccccn2)CC1`, the outcome was “inactive”. For `Cc1ccc(N2CCN(C(=O)c3ccc(Cl)cc3)CC2)nn1`, the outcome was “inactive”. For `O=C(c1ccc(Cl)cc1)N1CCN(c2ccc(C(F)(F)F)cn2)CC1`, the outcome was “inactive”. In the case of `N#Cc1cccnc1N1CCN(C(=O)c2ccc(Cl)cc2)CC1`, the outcome is reported as “inactive”. With `Cc1ccc(N2CCN(C(=O)c3ccc(Cl)cc3)CC2)nc1` the outcome was “inactive”. In the case of `O=C(c1ccc(Cl)cc1)N1CCN(c2nccs2)CC1`, the outcome is reported as “inactive”. With `COCCC(=O)N1CCN(c2ccccn2)CC1` the outcome was “inactive”. In the case of `Cc1cccc(N2CCN(C(=O)c3ccc(Cl)cc3)CC2)n1`, the outcome is reported as “inactive”. In the case of `O=C(c1ccccc1Cl)N1CCN(c2ccccn2)CC1`, the outcome is reported as “inactive”. In the case of `O=C(c1ccc(Cl)cc1)N1CCN(c2ncccn2)CC1`, the outcome is reported as “inactive”. With `O=C(c1ccc(Cl)cc1)N1CCN(c2cccc(C(F)(F)F)n2)CC1` the outcome was “inactive”. With `COc1cccnc1N1CCN(C(=O)c2ccc(Cl)cc2)CC1` the outcome was “inactive”.
